# Measured values: ChEMBL document CHEMBL4513216, “Probing the Open Global Health Chemical Diversity Library for Multistage-Active Starting Points for Next-Generation Antimalarials” (ACS Infect Dis, 2020)
# Experiment: Toxicity liver stage against HepG2, at 10uM
# Type: cell-based
# Parameters: test concentration 10 uM, cell line HepG2-A16-CD81EGFP
# Conditions: human, HepG2-A16-CD81EGFP cells; read-out: INHIBITION
# Summary of the method: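 Uninfected HepG2-A16-CD81EGFP cells, 3 × 10^3 per well, 1536-well, plated on prespotted compound at 10 μM final, parasite-free screening media added to match infected plates; puromycin 10 μM positive, DMSO 0.5% negative; run in parallel with 48 h PbLuc assay at 37 °C, 5% CO2; viability by CellTiter-Glo luminescence, normalized to controls.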
row,Structure (SMILES),cytotoxicity at 10 µM [%]
1,CCN(CC)S(=O)(=O)c1ccc(C(=O)NC(C)(C)C)cc1,-6.79
2,O=C(NC[C@H]1CCCC[C@H]1O)c1cccc2[nH]c(-c3cccs3)nc12,-6.95
3,COc1ccc2c(ccn2CCC(=O)NCCC(=O)O)c1,6.81
4,Cn1cnnc1S(=O)(=O)C1CCN(C(=O)c2ccco2)CC1,-2.28
5,Cc1cccc(CN2CCC23CCCNC3)n1 (stereo unspecified),2.55
6,CCN1CCC2(COCc3c(C)nc(N4CCOCC4)nc32)C1 (stereo unspecified),-141
7,Cn1cc(CN2CC[C@H]3C[C@H](c4nc(C5CC5)cs4)O[C@@H]3C2)cn1,-6.78
8,COCCN1C[C@H]2[C@@H](C1)N(Cc1ccc(C)o1)CC[C@H]2OC,-8.34
9,CCn1nccc1CN(C)c1[nH]cnc2nc(C)nc1-2,-7.97
10,Cc1c(S(=O)(=O)N(CCc2ccccc2)Cc2ccn(C)n2)cnn1C,3.82
11,Cc1ccc(-c2ccccc2CC2(C(=O)NC(C)C)CCCNC2)cc1 (stereo unspecified),2.73
12,Cc1nonc1C(=O)N1CCCC(c2ncncc2-c2ccncc2)C1 (stereo unspecified),1.41
13,CCN(CC1CCOC1)C(=O)NCc1nnc2n1CCC2 (stereo unspecified),13.6
14,CC(CN1CCOC1=O)NC(=O)c1cccc(C#N)c1 (stereo unspecified),-8.37
15,CCCOc1ccc2c(c1)OCC(CNC1CCc3ncnn3C1)=C2 (stereo unspecified),-6.63
16,COc1c(CNCC(=O)N2CCN(C)CC2)c(C(C)C)nn1C,7.45
17,COCCN(CCOC)C(=O)c1cnn(C)c1-n1c(C)ccc1C,-144
18,COc1ccc(N2CCC(NC(=O)c3ccc(C#N)cc3)CC2)cc1,-14.7
19,CCOCCNC(=O)CCC1CCCO1 (stereo unspecified),-122
20,CCc1nc(CSc2nnc(N)n2C2CC2)no1,6.12
21,Cc1noc(C(C)Nc2ccc3c(c2)CCC3)n1 (stereo unspecified),1.84
22,CC(C)C(NC(=O)Nc1cnn(CC(N)=O)c1)c1ccc(Cl)cc1 (stereo unspecified),7.51
23,CCc1nc2n(n1)CC(NCc1cc3ccccc3o1)CC2 (stereo unspecified),3.77

row,Structure (SMILES),cytotoxicity at 10 µM [%]
1,CC(C(=O)Nc1ccccc1Sc1ccccc1)S(C)(=O)=O (stereo unspecified),-1.7
2,CC(=O)NC1CCCN(Cc2ccc(OCc3ccccn3)cc2)C1 (stereo unspecified),1.41
3,CN(C)CCCNc1ncnc2cccc(F)c12,9.66
4,O=C(NC1(c2nnn(CC3CC3)n2)CCCC1)c1ccccc1,6.48
5,CCCOC(=O)C(C)Sc1nnnn1C1CCOCC1 (stereo unspecified),18.1
6,COc1ccc(C)cc1C(=O)NC1(C#N)CCOCC1,1.98
7,CCC(CNC1CCN(C(C)=O)CC1)Oc1ccccc1Cl (stereo unspecified),-13.4
8,CN(Cc1cccs1)C(=O)CNC1CCc2ncnn2C1 (stereo unspecified),3.03
9,CC1CCN(S(=O)(=O)c2cccnc2)c2ccccc2S1 (stereo unspecified),5
10,Cn1c2ncccc2c(=O)n1CC(=O)Nc1ccc(F)c(F)c1,16.5
11,O=C(O)c1ccc(F)c(S(=O)(=O)Nc2ccc(-n3cccn3)c(Cl)c2)c1,2.24
12,CC(C)c1noc(CN(Cc2cccs2)C2CC2)n1,-9.15
13,O=C(COc1cccc2c1CCC2=O)NCCOc1ccccc1,10.5
14,CC(C)C(=O)N1CCN(Cc2csc(-c3ncccn3)n2)CC1,-5.1
15,CS(=O)(=O)N1CC[C@H]2OCC[C@@]2(C(=O)NCC2CC2)C1,-98.2
16,CC(=O)N1CC[C@H]2OCC[C@@]2(C(=O)NCc2cnc(C)cn2)C1,-106
17,CC(C)CC(=O)N1CC[C@@H]2CN(Cc3cccnc3)S(=O)(=O)[C@@H]2CC1,-103
18,O=C(CC1CC1)N1CCC2(COCc3cnc(-c4cccnc4)nc32)C1 (stereo unspecified),-106
19,Cn1ccc(-c2cc(C(=O)N3CCC(O)CC3)c3ccccn23)n1,-98.3
20,c1cc(CN2CCCn3nnc(COCC4CC4)c3C2)ccn1,-113
21,Cc1ccccc1CSc1nc(N)cc(N2CCC(CC(N)=O)CC2)n1,-10.4
22,O=c1cc(CN2CC[C@@]3(O)CCCC[C@H]3C2)c2cccc3c2n1CCC3,-0.948
23,Cc1cc(C)n(CCCN(C)C(=O)[C@H]2CCCO2)n1,-13.2

row,Structure (SMILES),cytotoxicity at 10 µM [%]
1,COCC[C@]1(O)CCN(c2ncc(Cl)cc2F)C[C@H]1C,12.8
2,c1ccc(C2CCCCN2Cc2nc(-c3cnccn3)no2)nc1 (stereo unspecified),-8.04
3,OCCc1cn(CC2CCCN(Cc3nccs3)C2)nn1 (stereo unspecified),-6.51
4,O=C(CCC1CC1)N1CCC(n2cc(C3(O)CCCC3)nn2)CC1,9.4
5,O=C1CN(C(=O)CC2c3ccccc3CCc3ccccc32)CCN1,9.98
6,Cc1ccc(-c2ncc(C(=O)N3CCC[C@H](N)C3)c(O)n2)cc1,-7.14
7,Cn1cc2ncn(CCC3CCN(Cc4ccccc4)C3)c(=O)c2n1 (stereo unspecified),1.28
8,Cc1cc(C)nc(NCCSc2cnn[nH]2)n1,3.22
9,Cc1ccsc1-c1nccn1CCN(C)S(C)(=O)=O,-7.36
10,CS(=O)(=O)CC1CCCN(C(=O)Cn2cccc(C(F)(F)F)c2=O)C1 (stereo unspecified),4.1
11,COCCN1CCCC2(CCN(c3nc(C)nc4ccsc34)C2)C1=O (stereo unspecified),10.7
12,CN1CCCN(Cc2nc(Cc3ccccc3)n[nH]2)CC1,-7.47
13,Cc1cnc(N)nc1N1CCN(CCCO)CC1,0.761
14,CCC(CO)N(C/C(C)=C/c1ccco1)Cc1ccsc1 (stereo unspecified),1.12
15,CN(C)c1nc2c(c(N3CCC4(CCCNC4=O)C3)n1)CCCC2 (stereo unspecified),-5.81
16,CC(C)[C@H]1CN(Cc2ccccn2)C[C@@H]1NC(=O)CC1CCC1,-2.57
17,O=C(c1ccoc1)N1CCCN(CC2CCOc3ccccc3C2)CC1 (stereo unspecified),0.0531
18,CC(C)Cn1cncc1CNC(=O)c1cccc(CC2CCNCC2)c1,-4.47
19,CCN1CCN(CCCNc2ncccn2)CC1,3.41
20,OC1(CN(Cc2cccnc2)C2CCCCC2)CNCCOC1 (stereo unspecified),-21
21,COc1nccc(N2CC[C@@H](N3CCCCCC3)[C@H](O)C2)c1C#N,-152
22,c1ccc(CN2CCC(NCCSc3ncn[nH]3)C2)cc1 (stereo unspecified),-2.76
23,Cc1cccnc1CN1CCOC(Cc2cccc3ccccc23)C1 (stereo unspecified),-2.43

row,Structure (SMILES),cytotoxicity at 10 µM [%]
1,CC(C)C1=NOC(c2nc(Cc3ccccc3)no2)C1 (stereo unspecified),-3.94
2,CC(=O)NCC1CCC2(CCN(c3nccc(C4CCCC4)n3)CC2)O1 (stereo unspecified),-4.43
3,CC(C)c1cc(C(=O)N2CCN(CC3CC3)[C@@H]3CS(=O)(=O)C[C@@H]32)on1,3.05
4,N#Cc1ccc(CN2CCN(C(=O)C3CCC3)[C@@H]3CS(=O)(=O)C[C@@H]32)cc1,-9.78
5,CCOCCn1nc(C)cc1C(=O)N1CCOCC(CO)C1 (stereo unspecified),-20
6,Cc1ccccc1CSc1nc(N)cc(N2CC[C@@H](O)C2)n1,0.28
7,CNc1cccc(C2CCCN(C(=O)c3ccncc3)C2)n1 (stereo unspecified),-4.02
8,Cc1cc(CN(C)C(=O)c2cccc(N3CCCS3(=O)=O)c2)no1,-10.2
9,CC(=O)c1cccc(S(=O)(=O)NCc2cccnc2N(C)C)c1,4.24
10,c1csc(-c2nc(CN3CCCCC3Cn3cncn3)cs2)c1 (stereo unspecified),-1.19
11,CC(NC(=O)NCCCc1n[nH]c(N)c1C#N)c1cccc(Cl)c1 (stereo unspecified),-4.14
12,CCc1sc(C(=O)N2CCC(Nc3ccc(C)nn3)CC2)cc1C,1.86
13,Cc1ccc(NC2CCN(C(=O)c3ccc(C(N)=O)s3)CC2)nn1,1.8
14,O=C(c1ccc2c(c1)OCCCO2)N1CCCC(n2ccnc2)C1 (stereo unspecified),0.893
15,CC(C)c1nc(C2CCCN(C(=O)c3cccc4c3OCO4)C2)no1 (stereo unspecified),-12
16,CC1CCCN(C(=O)C2CCN(c3snc4ccccc34)CC2)C1 (stereo unspecified),10.1
17,CC(=O)N1CCN(C(=O)NCc2ccc(Cl)s2)CC1,-15.4
18,CCc1nnc2n1CCN(CC(=O)Nc1sccc1C#N)C2,-7.67
19,CC(C)c1noc(CN2CCN(C(=O)c3ccccc3F)CC2)n1,-8.08
20,Cc1cnn(CCNCc2nc(-c3ccccc3Cl)no2)c1,-9.91
21,COc1cc(CNC(=O)NCc2c(C)cc(C)[nH]c2=O)ccc1C,-11.5
22,Cc1nc(CN2CCCC(NCCOc3ccccc3)C2)no1 (stereo unspecified),-7.98
23,CC(C)(C)c1cnc(CN2CCC(c3ccnn3CCO)CC2)o1,-3.15

row,Structure (SMILES),cytotoxicity at 10 µM [%]
1,Cn1cc(C(=O)NCC2CCN(C(=O)NCC(F)(F)F)CC2)cn1,-3.68
2,O=C(CCN1CCCC1C1CCCCC1)N1CCc2sccc2C1 (stereo unspecified),-11
3,COc1ccc(CNC(=O)Nc2cccnc2N2CCCC2)cc1O,-10.7
4,CCN1CCN(C2CCN(Cc3ncc(C(C)(C)C)o3)CC2)C1=O,2.05
5,Cc1cnn(C2CCCN(C(=O)c3ccn(C)c(=O)c3)C2)c1 (stereo unspecified),4.55
6,CCSCCC(=O)NS(=O)(=O)c1ccc2c(c1)OCCO2,0.35
7,Cn1cc([C@@H]2CN(S(=O)(=O)c3cccs3)C[C@H]2N)c2ccncc21,1.44
8,Cc1cccc(CN2CCC3(CCN(c4ncccn4)CC3)C2=O)c1,5.32
9,CN(C)C(=O)N1C[C@@H]2CCCO[C@@H]2[C@H](N(C)Cc2ccco2)C1,-7.82
10,CCCNC(c1ccc(F)cc1)c1cccnc1 (stereo unspecified),3.41
11,CCOCC1CN(Cc2cccc(C#N)c2)Cc2nccn2C1 (stereo unspecified),-8.22
12,CC(C)c1nn(C)c(Cl)c1CNCC(O)c1cccc(F)c1 (stereo unspecified),-1.83
13,Cc1ccc(CN2Cc3nnn(C)c3C(COCC(=O)N(C)C)C2)s1 (stereo unspecified),10.1
14,COc1ccc(CN2C[C@H](OCC3CCOCC3)[C@H]3COC[C@H]32)cc1,-9.78
15,COc1cc(N2C[C@@H]3COC[C@]3(COc3cccnc3)C2)ncn1,2.13
16,Cc1ccc(CN2CCn3c(C(=O)N(C)C)cnc3C2)s1,5.97
17,COCC(=O)N1CCC2(CC1)CCN(Cc1ccccn1)C2=O,1.62
18,COC(=O)c1ccc(CN(C(C)C)C(C)C)o1,2.21
19,CC(C)c1cc(C(=O)N2C[C@@H]3CC[C@H]2CN(Cc2ccccn2)C3)no1,2.46
